Reference: ChEMBL document CHEMBL3804761, “Synthesis of a stable and orally bioavailable englerin analogue” (Bioorg Med Chem Lett, 2016)

Legend:
Format in all cases: functional
[1] = tested on: A498; experiment: Growth inhibition of human A498 cells assessed as cell growth at 10 uM incubated for 48 hrs by sulforhodamine B assay relative to control; settings: A498, 48 h, read-out: Activity
[2] = tested on: SR; experiment: Growth inhibition of human SR cells assessed as cell growth at 10 uM incubated for 48 hrs by sulforhodamine B assay relative to control; settings: read-out: Activity
Method in brief: (§1)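 Run in the standard NCI 60-cell-line screen. Cells were exposed to drug for two days, and the read-out was sulforhodamine B staining. Compound was tested at a single final concentration of 10 µM in every line, and results are reported as growth percent.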

[3] = Growth inhibition of human UACC257 cells assessed as cell growth at 10 uM incubated for 48 hrs by sulforhodamine B assay relative to control; settings: UACC-257, 48 h, read-out: Activity
Method in brief: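 NCI 60-cell line standard protocol, one-dose screen: single final concentration 10 µM, 2-day drug exposure, sulforhodamine B (SRB) endpoint; read-out is growth percent relative to untreated control.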

[4] = Growth inhibition of human HL-60(TB) cells incubated for 48 hrs by sulforhodamine B assay; settings: HL-60, 48 h; for CC50: read-out: pLC50 (the source's name) (converted); for TGI: read-out: pTGI (converted)
Method in brief: (§2)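 NCI 60-cell-line panel, standard protocol. Cells exposed to compound for two days, growth read by sulforhodamine B staining. Tested at five 10-fold dilutions, top concentration 100 µM, to give dose-response curves.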

[5] = Growth inhibition of human RXF393 cells assessed as cell growth at 10 uM incubated for 48 hrs by sulforhodamine B assay relative to control; settings: RXF 393, 48 h, read-out: Activity; method in brief: as §1
[6] = Growth inhibition of human BT549 cells incubated for 48 hrs by sulforhodamine B assay; settings: BT-549, 48 h; for CC50: read-out: pLC50 (the source's name) (converted); for TGI: read-out: pTGI (converted); method in brief: as §2
[7] = tested on: SK-MEL-2; experiment: Growth inhibition of human SK-MEL-2 cells assessed as cell growth at 10 uM incubated for 48 hrs by sulforhodamine B assay relative to control; settings: SK-MEL-2, 48 h, read-out: Activity; method in brief: as §1
[8] = Growth inhibition of human OVCAR8 cells assessed as cell growth at 10 uM incubated for 48 hrs by sulforhodamine B assay relative to control; settings: OVCAR-8, 48 h, read-out: Activity; method in brief: as §1
[9] = Growth inhibition of human BT549 cells assessed as cell growth at 10 uM incubated for 48 hrs by sulforhodamine B assay relative to control; settings: BT-549, 48 h, read-out: Activity; method in brief: as §1
[10] = Growth inhibition of human HOP92 cells assessed as cell growth at 10 uM incubated for 48 hrs by sulforhodamine B assay relative to control; settings: HOP-92, 48 h, read-out: Activity
Method in brief: (§3)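 Single-dose screen in the NCI 60-cell-line panel at one final concentration of 10 µM. Two-day drug exposure with a sulforhodamine B endpoint. Values are growth percent for each cell line.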

[11] = tested on: 786-0; experiment: Growth inhibition of human 786-0 cells incubated for 48 hrs by sulforhodamine B assay; settings: 786-0, 48 h; for TGI: read-out: pTGI (converted); method in brief: as §2
[12] = tested on: HT-29; experiment: Growth inhibition of human HT-29 cells assessed as cell growth at 10 uM incubated for 48 hrs by sulforhodamine B assay relative to control; settings: HT-29, 48 h, read-out: Activity; method in brief: as §1
[13] = tested on: HT-29; experiment: Growth inhibition of human HT-29 cells incubated for 48 hrs by sulforhodamine B assay; settings: HT-29, 48 h; for TGI: read-out: pTGI (converted); method in brief: as §2
[14] = tested on: NCI/ADR-RES; experiment: Growth inhibition of human NCI/ADR-RES cells assessed as cell growth at 10 uM incubated for 48 hrs by sulforhodamine B assay relative to control; settings: read-out: Activity; method in brief: as §1
[15] = Growth inhibition of human LOXIMVI cells assessed as cell growth at 10 uM incubated for 48 hrs by sulforhodamine B assay relative to control; settings: LOX IMVI, read-out: Activity; method in brief: as §3
[16] = tested on: ACHN; experiment: Growth inhibition of human ACHN cells incubated for 48 hrs by sulforhodamine B assay; settings: for TGI: read-out: pTGI (converted); method in brief: as §2
[17] = tested on: A549; experiment: Growth inhibition of human A549/ATCC cells incubated for 48 hrs by sulforhodamine B assay; settings: A549, 48 h; for TGI: read-out: pTGI (converted); method in brief: as §2
[18] = Growth inhibition of human Caki1 cells incubated for 48 hrs by sulforhodamine B assay; settings: CAKI-1, 48 h; for TGI: read-out: pTGI (converted); method in brief: as §2
[19] = Growth inhibition of human COLO205 cells incubated for 48 hrs by sulforhodamine B assay; settings: COLO 205, 48 h; for CC50: read-out: pLC50 (the source's name) (converted); for TGI: read-out: pTGI (converted); method in brief: as §2
[20] = tested on: MDA-MB-468; experiment: Growth inhibition of human MDA-MB-468 cells assessed as cell growth at 10 uM incubated for 48 hrs by sulforhodamine B assay relative to control; settings: MDA-MB-468, 48 h, read-out: Activity; method in brief: as §1
[21] = Growth inhibition of human HCC2998 cells incubated for 48 hrs by sulforhodamine B assay; settings: HCC 2998, 48 h; for TGI: read-out: pTGI (converted); method in brief: as §2
[22] = Growth inhibition of human COLO205 cells assessed as cell growth at 10 uM incubated for 48 hrs by sulforhodamine B assay relative to control; settings: COLO 205, 48 h, read-out: Activity; method in brief: as §1
[23] = tested on: KM12; experiment: Growth inhibition of human KM12 cells incubated for 48 hrs by sulforhodamine B assay; settings: KM12, 48 h; for TGI: read-out: pTGI (converted); method in brief: as §2
[24] = Growth inhibition of human HOP62 cells assessed as cell growth at 10 uM incubated for 48 hrs by sulforhodamine B assay relative to control; settings: HOP-62, 48 h, read-out: Activity; method in brief: as §1
[25] = tested on: K562; experiment: Growth inhibition of human K562 cells assessed as cell growth at 10 uM incubated for 48 hrs by sulforhodamine B assay relative to control; settings: K562, 48 h, read-out: Activity; method in brief: as §1
[26] = Growth inhibition of human HL-60(TB) cells assessed as cell growth at 10 uM incubated for 48 hrs by sulforhodamine B assay relative to control; settings: HL-60, 48 h, read-out: Activity; method in brief: as §3
[27] = tested on: ACHN; experiment: Growth inhibition of human ACHN cells assessed as cell growth at 10 uM incubated for 48 hrs by sulforhodamine B assay relative to control; settings: read-out: Activity; method in brief: as §1
[28] = tested on: NCI-H460; experiment: Growth inhibition of human NCI-H460 cells incubated for 48 hrs by sulforhodamine B assay; settings: NCI-H460, 48 h; for CC50: read-out: pLC50 (the source's name) (converted); for TGI: read-out: pTGI (converted); method in brief: as §2
[29] = Growth inhibition of human DU145 cells assessed as cell growth at 10 uM incubated for 48 hrs by sulforhodamine B assay relative to control; settings: DU-145, 48 h, read-out: Activity; method in brief: as §1
[30] = Growth inhibition of human HCC2998 cells assessed as cell growth at 10 uM incubated for 48 hrs by sulforhodamine B assay relative to control; settings: HCC 2998, 48 h, read-out: Activity; method in brief: as §3

Work on CC(C)[C@@]12C[C@@H](NC(=O)CO)[C@@](C)(O1)[C@@H]1CC[C@@H](C)[C@H]1[C@@H]2OC(=O)/C=C/c1ccccc1 yielded a growth at 10 µM [1] of -15.2%, a growth at 10 µM [2] of 79.1% and a growth at 10 µM [3] of 104%. The GI50 [4] was 14.5 µM, the CC50 [4] was greater than 50.1 µM and the TGI [4] was 37.2 µM. For the same compound, the growth at 10 µM [5] was 63.3%, the GI50 [6] was 6.92 µM and the CC50 [6] was greater than 50.1 µM. For the same compound, the TGI [6] was 25.1 µM, the growth at 10 µM [7] was 101% and the growth at 10 µM [8] was 51.5%. It also gave a growth at 10 µM [9] of 84.9%, a growth at 10 µM [10] of 88.6% and a GI50 [11] of 3.63 µM. The LC50 [11] was greater than 50.1 µM, the TGI [11] was 24 µM and the growth at 10 µM [12] was 93%. It also gave a GI50 [13] of 16.6 µM, an LC50 [13] greater than 50.1 µM and a TGI [13] greater than 50.1 µM. The growth at 10 µM [14] was 42.9%, the growth at 10 µM [15] was 102% and the GI50 [16] was 3.98 µM. For the same compound, the LC50 (concentration killing 50% of cells) [16] was greater than 50.1 µM, the TGI [16] was 35.5 µM and the GI50 [17] was 13.5 µM. For the same compound, the LC50 [17] was greater than 50.1 µM, the TGI [17] was greater than 50.1 µM and the GI50 [18] was 9.55 µM. For the same compound, the LC50 [18] was greater than 50.1 µM, the TGI [18] was greater than 50.1 µM and the GI50 [19] was 10.7 µM. For the same compound, the CC50 [19] was greater than 50.1 µM, the TGI [19] was 26.3 µM and the growth at 10 µM [20] was 91.3%. For the same compound, the GI50 [21] was 15.8 µM, the LC50 [21] was greater than 50.1 µM and the TGI [21] was greater than 50.1 µM. For the same compound, the growth at 10 µM [22] was 96.4%, the GI50 [23] was 20 µM and the LC50 [23] was greater than 50.1 µM. It also gave a TGI [23] greater than 50.1 µM, a growth at 10 µM [24] of 86.8% and a growth at 10 µM [25] of 86.6%. It also gave a growth at 10 µM [26] of 91.7%, a growth at 10 µM [27] of 8.01% and a GI50 [28] of 17 µM. The CC50 [28] was greater than 50.1 µM, the TGI [28] was greater than 50.1 µM and the growth at 10 µM [29] was 110%.
Work on CC(C)[C@@]12C[C@@H](NC(=O)CO)[C@@](C)(O1)[C@@H]1CC[C@@H](C)[C@H]1[C@@H]2OC(=O)c1ccc2ccccc2c1 yielded a growth at 10 µM [1] of -15.2%, a growth at 10 µM [30] of 105% and a growth at 10 µM [2] of 82.5%. It also gave a growth at 10 µM [3] of 101%, a GI50 [4] of 20.4 µM and a CC50 [4] of 87.1 µM. For the same compound, the TGI [4] was 41.7 µM, the growth at 10 µM [5] was 61.6% and the GI50 [6] was 14.8 µM. The CC50 [6] was 57.5 µM, the TGI [6] was 28.8 µM and the growth at 10 µM [7] was 100%. The growth at 10 µM [8] was 51.3%, the growth at 10 µM [9] was 70.2% and the GI50 [11] was 13.8 µM. It also gave an LC50 [11] of 56.2 µM, a TGI [11] of 28.2 µM and a growth at 10 µM [12] of 93.7%. It also gave a GI50 [13] of 17.4 µM, an LC50 [13] of 60.3 µM and a TGI [13] of 32.4 µM. The growth at 10 µM [14] was 46.8%, the GI50 [16] was 5.37 µM and the LC50 (concentration killing 50% of cells) [16] was 42.7 µM. It also gave a TGI [16] of 17 µM, a GI50 [17] of 14.8 µM and an LC50 [17] of 63.1 µM. For the same compound, the TGI [17] was 30.2 µM, the GI50 [18] was 10 µM and the LC50 [18] was 50.1 µM. For the same compound, the TGI [18] was 22.4 µM, the GI50 [19] was 19.1 µM and the CC50 [19] was 61.7 µM. For the same compound, the TGI [19] was 34.7 µM, the growth at 10 µM [20] was 81.5% and the GI50 [21] was 15.8 µM. For the same compound, the LC50 [21] was 57.5 µM, the TGI [21] was 30.2 µM and the growth at 10 µM [22] was 110%. The GI50 [23] was 17.4 µM, the LC50 [23] was 61.7 µM and the TGI [23] was 32.4 µM. The growth at 10 µM [24] was 89.3%, the growth at 10 µM [25] was 91.2% and the growth at 10 µM [26] was 99.3%. For the same compound, the growth at 10 µM [27] was 8.4%, the GI50 [28] was 20.4 µM and the CC50 [28] was 79.4 µM. For the same compound, the TGI [28] was 40.7 µM and the growth at 10 µM [29] was 98.4%.
